Experimental data reported in ChEMBL document CHEMBL1125826, “Synthesis and biological activity of 5-amino- and 5-hydroxyquinolones, and the overwhelming influence of the remote N1-substituent in determining the structure-activity relationship” (1991).
≈ marks a conversion by molar mass, not a printed value.

Assays:
Format in all cases: functional
[1] = biological target: DNA gyrase (Escherichia coli) (UniProt P0AES6+P0AES4); assay: Minimum inhibitory concentration against Escherichia coli DNA-gyrase in supercoiling assay
Klebsiella pneumoniae = assay: Antibacterial activity was determined against gram negative organism, Klebsiella pneumoniae MGH-2; conditions: Klebsiella pneumoniae; read-out: MIC
Outline: (§1)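 MIC (µg/mL) by standard microtitration against a panel of 10 Gram-positive and Gram-negative organisms; values averaged from multiple experiments.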

Staphylococcus aureus [2] = assay: Antibacterial activity was determined against gram positive organism, Staphylococcus aureus UC76; outline: as §1
Bacteria [3] = assay: MIC ratio measured as the mean MICs of gram-positive bacteria
Outline: (§2)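 Geometric mean of the microtitration MICs (µg/mL) over the Gram-negative organisms, and separately over the Gram-positive organisms, of the 10-strain panel; individual MICs averaged from multiple experiments.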

Enterococcus faecalis = assay: Antibacterial activity was determined against gram positive organism, Streptococcus faecalis MGH-2; conditions: Enterococcus faecalis; read-out: MIC; outline: as §1
Staphylococcus aureus [4] = assay: Antibacterial activity was determined against gram positive organism, Staphylococcus aureus H228; conditions: Staphylococcus aureus; read-out: MIC; outline: as §1
Bacteria [5] = assay: MIC ratio measured as the mean MICs of gram-negative bacteria; outline: as §2
Escherichia coli = assay: Antibacterial activity was determined against gram negative organism, Escherichia coli vogel; conditions: Escherichia coli; read-out: MIC; outline: as §1
Streptococcus pneumoniae = assay: Antibacterial activity was determined against gram positive organism, Streptococcus pneumoniae SV-1; conditions: Streptococcus pneumoniae; read-out: MIC; outline: as §1
Streptococcus pyogenes = assay: Antibacterial activity was determined against gram positive organism, Streptococcus pyogenes C203; conditions: Streptococcus pyogenes; read-out: MIC; outline: as §1
Pseudomonas aeruginosa = assay: Antibacterial activity was determined against gram negative organism, Pseudomonas aeruginosa UI-18; conditions: Pseudomonas aeruginosa; read-out: MIC; outline: as §1
Bacteria [6] = assay: Antibacterial activity was determined against gram negative organism, Providencia rettgeri. M1771; conditions: Bacteria; read-out: MIC; outline: as §1
Enterobacter cloacae = assay: Antibacterial activity was determined against gram negative organism, Enterobacter cloacae MA2646; conditions: Enterobacter cloacae; read-out: MIC
[7] = Staphylococcus aureus, read-out: MIC

| Compound | MIC [1] [µg/mL] | MIC (Klebsiella pneumoniae) [µg/mL] | MIC (Staphylococcus aureus [2]) [µg/mL] | Geometric mean MIC over Gram-positive bacteria (µg/mL) (Bacteria [3]) | MIC (Enterococcus faecalis) [µg/mL] | MIC (Staphylococcus aureus [4]) [µg/mL] | Geometric mean MIC over Gram-negative bacteria (µg/mL) (Bacteria [5]) | MIC (Escherichia coli) [µg/mL] | MIC (Streptococcus pneumoniae) [µg/mL] | MIC (Streptococcus pyogenes) [µg/mL] | MIC (Pseudomonas aeruginosa) [µg/mL] | MIC (Bacteria [6]) [µg/mL] | MIC (Enterobacter cloacae) [µg/mL] | MIC (Staphylococcus aureus [2]; [7]) [µg/mL] |
| --- | --- | --- | --- | --- | --- | --- | --- | --- | --- | --- | --- | --- | --- | --- |
| CCn1cc(C(=O)O)c(=O)c2cc(F)c(N3CCNCC3)c(Cl)c21 | 2.5 (≈ 7.07 µM) | 0.2 (≈ 0.565 µM) | 0.2 (≈ 0.565 µM) | 1.19 | 3.1 (≈ 8.76 µM) | 0.4 (≈ 1.13 µM) | 0.3 | 0.1 (≈ 0.283 µM) | 3.1 (≈ 8.76 µM) | 3.1 (≈ 8.76 µM) | 3.1 (≈ 8.76 µM) | 0.4 (≈ 1.13 µM) | 0.1 (≈ 0.283 µM) | – |
| CCn1cc(C(=O)O)c(=O)c2c(O)c(F)c(N3CCNCC3)c(F)c21 | 5 (≈ 14.2 µM) | 0.8 (≈ 2.26 µM) | – | 12.56 | 25 (≈ 70.8 µM) | 12.5 (≈ 35.4 µM) | 0.8 | 0.4 (≈ 1.13 µM) | 25 (≈ 70.8 µM) | 25 (≈ 70.8 µM) | 1.6 (≈ 4.53 µM) | 1.6 (≈ 4.53 µM) | 0.4 (≈ 1.13 µM) | 1.6 (≈ 4.53 µM) |
| CCNCC1CCN(c2c(F)c(N)c3c(=O)c(C(=O)O)cn(CC)c3c2Cl)C1 (stereo not given) | 2.5 (≈ 6.08 µM) | 6.3 (≈ 15.3 µM) | – | 1.59 | 1.6 (≈ 3.89 µM) | 1.6 (≈ 3.89 µM) | 6.28 | 1.6 (≈ 3.89 µM) | 1.6 (≈ 3.89 µM) | 6.3 (≈ 15.3 µM) | 25 (≈ 60.8 µM) | 12.5 (≈ 30.4 µM) | 3.1 (≈ 7.54 µM) | 0.4 (≈ 0.974 µM) |
| CCn1cc(C(=O)O)c(=O)c2c(O)c(F)c(N3CC(C)NC(C)C3)c(F)c21 (stereo not given) | 5 (≈ 13.1 µM) | 1.6 (≈ 4.2 µM) | – | 16.49 | 25 (≈ 65.6 µM) | 6.3 (≈ 16.5 µM) | 2.41 | 0.8 (≈ 2.1 µM) | 50 (≈ 131 µM) | 50 (≈ 131 µM) | 12.5 (≈ 32.8 µM) | 6.3 (≈ 16.5 µM) | 0.8 (≈ 2.1 µM) | 3.1 (≈ 8.13 µM) |
| CCn1cc(C(=O)O)c(=O)c2cc(F)c(N3CCNCC3)c(F)c21 | 2.5 (≈ 7.41 µM) | 0.1 (≈ 0.296 µM) | 0.4 (≈ 1.19 µM) | 1.58 | 1.6 (≈ 4.74 µM) | 1.6 (≈ 4.74 µM) | 0.17 | 0.1 (≈ 0.296 µM) | 3.1 (≈ 9.19 µM) | 3.1 (≈ 9.19 µM) | 0.8 (≈ 2.37 µM) | 0.2 (≈ 0.593 µM) | 0.1 (≈ 0.296 µM) | – |
| CCn1cc(C(=O)O)c(=O)c2cc(F)c(N3CC(C)NC(C)C3)cc21 (stereo not given) | 2.5 (≈ 7.2 µM) | 0.4 (≈ 1.15 µM) | 0.4 (≈ 1.15 µM) | 1.21 | 1.6 (≈ 4.61 µM) | 1.6 (≈ 4.61 µM) | 0.6 | 0.2 (≈ 0.576 µM) | 1.6 (≈ 4.61 µM) | 1.6 (≈ 4.61 µM) | 6.3 (≈ 18.1 µM) | 0.8 (≈ 2.3 µM) | 0.2 (≈ 0.576 µM) | – |
| CCn1cc(C(=O)O)c(=O)c2c(N)c(F)c(N3CC(C)NC(C)C3)c(F)c21 (stereo not given) | 7.5 (≈ 19.7 µM) | 0.8 (≈ 2.1 µM) | – | 4.79 | 6.3 (≈ 16.6 µM) | 1.6 (≈ 4.21 µM) | 1.58 | 0.4 (≈ 1.05 µM) | 12.5 (≈ 32.9 µM) | 25 (≈ 65.7 µM) | 12.5 (≈ 32.9 µM) | 3.1 (≈ 8.15 µM) | 0.8 (≈ 2.1 µM) | 0.8 (≈ 2.1 µM) |
| CC1CN(c2cc3c(cc2F)c(=O)c(C(=O)O)cn3-c2ccc(F)cc2F)CCN1 (stereo not given) [TEMAFLOXACIN] | 0.75 (≈ 1.8 µM) | 0.1 (≈ 0.24 µM) | 0.025 (≈ 0.0599 µM) | 0.087 | 0.2 (≈ 0.479 µM) | 0.1 (≈ 0.24 µM) | 0.15 | 0.05 (≈ 0.12 µM) | 0.1 (≈ 0.24 µM) | 0.1 (≈ 0.24 µM) | 1.6 (≈ 3.83 µM) | 0.2 (≈ 0.479 µM) | 0.05 (≈ 0.12 µM) | – |
| CCn1cc(C(=O)O)c(=O)c2cc(F)c(N3CCC(N)C3)c(F)c21 (stereo not given) | 2.5 (≈ 7.41 µM) | 0.2 (≈ 0.593 µM) | 0.1 (≈ 0.296 µM) | 0.27 | 0.4 (≈ 1.19 µM) | 0.4 (≈ 1.19 µM) | 0.17 | 0.1 (≈ 0.296 µM) | 0.4 (≈ 1.19 µM) | 0.2 (≈ 0.593 µM) | 0.4 (≈ 1.19 µM) | 0.2 (≈ 0.593 µM) | 0.1 (≈ 0.296 µM) | – |
| CCn1cc(C(=O)O)c(=O)c2cc(F)c(N3CCNC(C)C3)c(F)c21 (stereo not given) [LOMEFLOXACIN] | 2.5 (≈ 7.12 µM) | 0.2 (≈ 0.569 µM) | 0.4 (≈ 1.14 µM) | 1.58 | 3.1 (≈ 8.82 µM) | 1.6 (≈ 4.55 µM) | 0.26 | 0.1 (≈ 0.285 µM) | 1.6 (≈ 4.55 µM) | 3.1 (≈ 8.82 µM) | 1.6 (≈ 4.55 µM) | 0.4 (≈ 1.14 µM) | 0.1 (≈ 0.285 µM) | – |
